Activity calls are given as the source filed them.
Assays:
Mus musculus [1] = experiment: Antinociceptive activity in icv dosed ICR mouse assessed as warm-water tail-withdrawal latency administered bid for 3 days; format: functional
Mus musculus [2] = experiment: Antinociceptive activity in ICR mouse assessed as warm-water tail-withdrawal latency at 0.1 to 100 nmol, icv bid for 3 days relative to naive control; format: functional
Mus musculus [3] = experiment: Antinociceptive activity in ICR mouse assessed as warm-water tail-withdrawal latency at 10 nmol, icv by tail flick assay; format: functional
Method in brief: (§1)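 Male ICR mice dosed i.c.v. in 5 µL (test compounds in 100% DMSO, morphine in water) under light ether anaesthesia. Tail withdrawal from 55 °C water, 10 s cutoff, tested 10–180 min post-injection. %MPE computed against pre-drug baseline. A50 with 95% confidence limits by linear regression at time of peak effect.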

Mus musculus [4] = experiment: Antinociceptive activity in icv dosed ICR mouse assessed as warm-water tail-withdrawal latency by tail flick assay; format: functional; method in brief: as §1
CHO [5] = experiment: Activity at human MOR/mouse DOR expressed in CHO cells assessed as increase in forskolin-stimulated cAMP accumulation at 1 uM after drug exposure for 20 hrs followed by washout in the presence of naloxone; format: functional, cell-based
Method in brief: (§2)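 MOR/DOR co-expressing CHO cells (mouse N-cMyc DOR + human MOR) exposed 20 h to drug, then washed three times with serum-free medium and preincubated 20 min at 37 °C with IBMX 500 µM. Then 10 min at 37 °C with forskolin 100 µM/IBMX 500 µM, with or without 10 µM naloxone. Read-out was cAMP by [3H]cAMP–protein kinase binding against a standard curve. Mean of n=3.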

CHO [6] = experiment: Activity at human MOR/mouse DOR expressed in CHO cells assessed as increase in forskolin-stimulated cAMP accumulation at 1 uM after drug exposure for 20 hrs followed by washout; format: functional, cell-based; method in brief: as §2
CHO [7] = experiment: Activity at human MOR/mouse DOR expressed in CHO cells assessed as increase in forskolin-stimulated cAMP accumulation at 30 nM after drug exposure for 20 hrs followed by washout in the presence of naloxone; format: functional, cell-based; method in brief: as §2
[8] = target: T1, Kappa-type opioid receptor (Homo sapiens, UniProt P41145); experiment: Agonist activity at human kappa opioid receptor expressed in CHO cells assessed as [35S]GTPgammaS binding at 10 uM by scintillation counting analysis; format: functional, cell-based
Method in brief: (§3)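 Human KOR or MOR in CHO cell membranes (50 µg protein), 3 h at 25 °C, pH 7.4 Tris buffer with 100 mM NaCl, 10 mM MgCl2, 1 mM EDTA, 1 mM DTT, 0.1% BSA, GDP 40 µM and [35S]GTP-γ-S 50 pM. Stimulation = (S−B)/B×100, with Emax relative to U69,593 (KOR) or DAMGO (MOR). Curves were ten points, ≥3 experiments pooled. Antagonist Ke was taken from the shift in standard agonist EC50.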

Mus musculus [9] = experiment: Antinociceptive activity in icv dosed ICR mouse assessed as warm-water tail-withdrawal latency by tail flick assay in presence of naloxone; format: functional, organism-based
Mus musculus [10] = experiment: Antinociceptive activity in ICR mouse assessed as warm-water tail-withdrawal latency at 1 nmol, icv by tail flick assay; format: functional; method in brief: as §1
CHO [11] = experiment: Activity at human MOR/mouse DOR expressed in CHO cells assessed as increase in forskolin-stimulated cAMP accumulation at 30 nM after drug exposure for 20 hrs followed by washout; format: functional, cell-based; method in brief: as §2
[12] = Activity at human MOR/mouse DOR expressed in CHO cells assessed as inhibition of DAMGO-mediated forskolin-stimulated cAMP accumulation at 30 nM after 20 hrs by scintillation counting analysis; format: functional
Method in brief: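 CHO cells stably co-expressing human MOR and cMyc-tagged mouse DOR were pretreated 20 h with 30 nM drug or medium, then washed. They were preincubated 20 min with 500 µM IBMX, then given 15 min with IBMX, 100 µM forskolin and graded DAMGO at 37 °C. cAMP was measured by [3H]cAMP–protein kinase binding against a standard curve.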

[13] = Activity at human MOR/mouse DOR expressed in CHO cells assessed as inhibition of DAMGO-mediated forskolin-stimulated cAMP accumulation after 20 hrs by scintillation counting analysis relative to morphine; format: functional
Method in brief: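 CHO cells stably co-expressing human MOR and N-cMyc-tagged mouse DOR, treated 20 h with drug (morphine 1 µM; test compounds 30 nM) or medium. Cells washed, 20 min in serum-free medium with 500 µM IBMX at 37 °C, then 15 min with IBMX plus 100 µM forskolin and graded DAMGO. Acid-extracted cAMP measured by [³H]cAMP protein-kinase binding competition. DAMGO EC₅₀ expressed as fold over control cells; n=3.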

Mu-type opioid receptor [14] = target: T2, Mu-type opioid receptor (Homo sapiens, UniProt P35372); experiment: Agonist activity at human mu opioid receptor expressed in CHO cells assessed as [35S]GTPgammaS binding by scintillation counting analysis relative to DAMGO; format: functional, cell-based; method in brief: as §3
Mu-type opioid receptor [15] = target: T2, Mu-type opioid receptor; experiment: Agonist activity at human mu opioid receptor expressed in CHO cells assessed as [35S]GTPgammaS binding by scintillation counting analysis; format: functional, cell-based; method in brief: as §3
[16] = Agonist activity at delta opioid receptor expressed in rat/mouse NG108-15 cells assessed as [35S]GTPgammaS binding by scintillation counting analysis relative to DADLE; format: functional, cell-based
Method in brief: as §3, with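 “NG108-15” for “Human KOR or MOR in CHO”, “pM. Nonspecific binding with 40 µM GTP-γ-S; filtration and scintillation counting.” for “pM.”, “DADLE.” for “U69,593 (KOR) or DAMGO (MOR).”, “pooled.” for “pooled. Antagonist”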

Homo sapiens [17] = organism: Homo sapiens; experiment: Selectivity ratio of Ki for human kappa opioid receptor to Ki for human delta opioid receptor
Homo sapiens [18] = organism: Homo sapiens; experiment: Selectivity ratio of Ki for human mu opioid receptor to Ki for human delta opioid receptor
[19] = target: T1, Kappa-type opioid receptor; experiment: Displacement of [3H]U69,593 from human kappa opioid receptor expressed in CHO cells by scintillation counting analysis; format: cell-based
Mu-type opioid receptor [20] = target: T2, Mu-type opioid receptor; experiment: Displacement of [3H]DAMGO from human mu opioid receptor expressed in CHO cells by scintillation counting analysis; format: cell-based
[21] = target: Delta-type opioid receptor (Homo sapiens, UniProt P41143); experiment: Displacement of [3H]DADLE from human delta opioid receptor expressed in CHO cells by scintillation counting analysis; format: cell-based
cells = details: CHO, 20 h

T2 sequence (P35372 whole entry): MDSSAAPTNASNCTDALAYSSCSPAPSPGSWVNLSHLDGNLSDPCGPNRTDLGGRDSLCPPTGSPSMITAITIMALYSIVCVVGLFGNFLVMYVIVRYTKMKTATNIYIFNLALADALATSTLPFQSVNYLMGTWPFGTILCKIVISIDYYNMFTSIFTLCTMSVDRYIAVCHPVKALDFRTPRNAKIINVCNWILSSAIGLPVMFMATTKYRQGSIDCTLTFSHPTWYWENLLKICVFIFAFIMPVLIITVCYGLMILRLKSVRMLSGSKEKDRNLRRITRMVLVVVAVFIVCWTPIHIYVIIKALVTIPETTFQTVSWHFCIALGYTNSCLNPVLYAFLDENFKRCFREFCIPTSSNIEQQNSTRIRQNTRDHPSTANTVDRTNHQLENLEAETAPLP
T1 sequence (P41145 whole entry): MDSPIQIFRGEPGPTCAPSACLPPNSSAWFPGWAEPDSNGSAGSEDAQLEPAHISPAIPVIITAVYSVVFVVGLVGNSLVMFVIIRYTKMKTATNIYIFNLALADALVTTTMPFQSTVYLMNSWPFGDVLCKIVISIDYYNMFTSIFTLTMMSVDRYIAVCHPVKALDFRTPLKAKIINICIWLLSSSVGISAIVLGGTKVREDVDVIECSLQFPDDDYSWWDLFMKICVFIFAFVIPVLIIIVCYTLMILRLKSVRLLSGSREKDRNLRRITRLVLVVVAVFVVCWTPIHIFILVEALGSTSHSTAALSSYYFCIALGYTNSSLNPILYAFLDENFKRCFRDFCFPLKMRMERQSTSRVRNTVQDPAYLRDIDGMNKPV
Chain of Delta-type opioid receptor (P41143 whole entry): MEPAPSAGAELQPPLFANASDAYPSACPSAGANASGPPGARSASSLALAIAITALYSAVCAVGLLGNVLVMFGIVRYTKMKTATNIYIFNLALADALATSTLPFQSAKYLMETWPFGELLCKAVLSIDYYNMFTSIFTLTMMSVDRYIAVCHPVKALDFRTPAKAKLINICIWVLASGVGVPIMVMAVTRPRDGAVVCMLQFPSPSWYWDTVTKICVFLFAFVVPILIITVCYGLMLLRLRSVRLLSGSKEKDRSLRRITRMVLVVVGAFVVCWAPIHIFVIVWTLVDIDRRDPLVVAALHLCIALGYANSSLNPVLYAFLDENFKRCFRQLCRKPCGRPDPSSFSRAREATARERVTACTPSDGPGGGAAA

CN1CC[C@]23c4c5ccc(O)c4O[C@H]2[C@@H](O)C=C[C@H]3[C@H]1C5 [MORPHINE]
A50 (Mus musculus [1]): 19.04 nmol
fold change (FC) (Mus musculus [2]): 44
%max (Mus musculus [3]): 100%
A50 (Mus musculus [4]): 0.43 nmol
Activity (CHO [5]): Active
Activity (CHO [6]): Active

CN1CC[C@]23c4c5ccc(O)c4O[C@H]2c2ncc(-c4ccc(Cl)cc4)cc2C[C@@]3(OCCCc2ccccc2)[C@H]1C5
Activity (CHO [7]): Active
Activity [8]: inactive
Activity (Mus musculus [9]): inactive
%max (Mus musculus [10]): 92%
A50 (Mus musculus [4]): 0.23 nmol
Activity (Mus musculus [4]): Dose-dependent effect
Activity (CHO [11]): Active
Emax at 0.03 µM [12]: 20%
fold change (FC) [13]: 7
Emax (Mu-type opioid receptor [14]): 125%
EC50 (Mu-type opioid receptor [15]): 2.15 nM
Emax [16]: 85%
Ratio Ki (Homo sapiens [17]): 1.5
Ratio Ki (Homo sapiens [18]): 0.52
Ki [19]: 1.53 nM
Ki (Mu-type opioid receptor [20]): 0.54 nM
Ki [21]: 1.04 nM
EC50 (cells): 0.34 nM

Reference: ChEMBL document CHEMBL2177065, “14-Alkoxy- and 14-acyloxypyridomorphinans: μ agonist/δ antagonist opioid analgesics with diminished tolerance and dependence side effects” (J Med Chem, 2012)
